Each structure is given as a SMILES string. Values after ≈ are worked out from the molar mass of the structure shown. Active and inactive are the calls of the source. A value given as a limit tells only on which side of the number the result lay.

In series [1] the test system is Staphylococcus aureus. The series can be described thus: Antibacterial activity against vancomycin-resistant Staphylococcus aureus isolate 4 after 20 hrs by broth microdilution assay. It is filed as functional. The settings on record: isolate 4, 20 h. In general terms: In broth dilution the organism is exposed to a series of concentrations in liquid medium.
The subject of series [2] is Staphylococcus aureus. The series can be described thus: Antibacterial activity against vancomycin-resistant Staphylococcus aureus isolate 10 after 20 hrs by broth microdilution assay. The settings on record: isolate 10, 20 h. It is filed as functional.
Series [3] concerns Staphylococcus aureus. The experiment in a line: Bactericidal activity against vancomycin-resistant Staphylococcus aureus isolate 10 incubated for 20 hrs followed by replating on tryptic soy agar plates and further incubated for 18 hrs by broth microdilution assay. The class given is functional. The method, boiled down: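 From MIC wells without visible growth, an aliquot was spotted onto Tryptic soy agar and incubated at 37 °C for at least 18 h; MBC = lowest concentration inhibiting 99.9% of bacterial growth.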

Series [4] concerns Staphylococcus aureus. The experiment in a line: Bactericidal activity against methicillin-resistant Staphylococcus aureus NRS123 (USA400) assessed as time required for complete bacterial elimination after 24 hrs by time-kill assay. It is filed as functional.
The subject of series [5] is Staphylococcus aureus. The experiment in a line: Antibacterial activity against methicillin-resistant Staphylococcus aureus NRS123 (USA400) infected in mouse J774 cells assessed as reduction in bacterial colony forming units at 16 ug/ml after 24 hrs relative to control. It is filed as functional. Summed up: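 J774 macrophages in DMEM + 10% FBS, 37 °C, 5% CO2, infected with USA400 at MOI ~100:1; after 1 h, gentamicin (50 µg/mL) wash; agent at 16 µg/mL in triplicate; at time point, gentamicin wash, lysis in 0.1% Triton X-100, serial dilution, TSA plating 18-22 h at 37 °C; % CFU/mL reduction versus untreated; t-test.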

In series [6] the test system is Staphylococcus aureus. The series can be described thus: Antibacterial activity against methicillin-resistant Staphylococcus aureus USA300 NRS384 infected in Caenorhabditis elegans AU37 assessed as reduction in bacterial burden at 20 ug/ml after 18 hrs by microscopic analysis. The class given is functional.
For series [7], the system named is Staphylococcus aureus. The experiment in a line: Inhibition of cell wall synthesis in Staphylococcus aureus RN4220 NRS107 assessed as UDP-N-acetylmuramyl pentapeptide formation at 10 times MIC incubated for 30 mins by HPLC-MS analysis. The class given is functional, organism-based.
Series [8] deals with Staphylococcus aureus. The series can be described thus: Antibacterial activity against methicillin-resistant Staphylococcus aureus NRS123 (USA400) after 20 hrs by broth microdilution assay. The class given is functional.
In series [9] the test system is Staphylococcus aureus. The experiment in a line: Antibacterial activity against methicillin-resistant Staphylococcus aureus USA100 NRS382 after 20 hrs by broth microdilution assay. It is filed as functional. The settings on record: USA100 NRS382, 20 h.
The test system of series [10] is Staphylococcus aureus. The series can be described thus: Antibacterial activity against methicillin-resistant Staphylococcus aureus USA200 NRS383 after 20 hrs by broth microdilution assay. The class given is functional. The settings on record: USA200 NRS383, 20 h.
Series [11] deals with Staphylococcus aureus. The experiment in a line: Antibacterial activity against methicillin-resistant Staphylococcus aureus USA300 NRS384 after 20 hrs by broth microdilution assay. It is filed as functional. The note with it: USA300 NRS384, 20 h.
The test system of series [12] is Staphylococcus aureus. The experiment in a line: Bactericidal activity against methicillin-resistant Staphylococcus aureus NRS123 (USA400) incubated for 20 hrs followed by replating on tryptic soy agar plates and further incubated for 18 hrs by broth microdilution assay. The class given is functional.
In series [13] the test system is Staphylococcus aureus. The experiment in a line: Bactericidal activity against methicillin-resistant Staphylococcus aureus USA100 NRS382 incubated for 20 hrs followed by replating on tryptic soy agar plates and further incubated for 18 hrs by broth microdilution assay. The class given is functional.
Series [14] concerns Staphylococcus aureus. The experiment in a line: Bactericidal activity against methicillin-resistant Staphylococcus aureus USA200 NRS383 incubated for 20 hrs followed by replating on tryptic soy agar plates and further incubated for 18 hrs by broth microdilution assay. It is filed as functional.
The test system of series [15] is Staphylococcus aureus. The experiment in a line: Bactericidal activity against methicillin-resistant Staphylococcus aureus USA300 NRS384 incubated for 20 hrs followed by replating on tryptic soy agar plates and further incubated for 18 hrs by broth microdilution assay. The class given is functional.
For series [16], the system named is Staphylococcus aureus. The series can be described thus: Antibacterial activity against Staphylococcus aureus RN4220 NRS107 after 20 hrs by broth microdilution assay. The class given is functional. The note with it: RN4220 NRS107, 20 h.
Series [17] has as its system Staphylococcus aureus. The series can be described thus: Bactericidal activity against Staphylococcus aureus RN4220 NRS107 incubated for 20 hrs followed by replating on tryptic soy agar plates and further incubated for 18 hrs by broth microdilution assay. It is filed as functional.
For series [18], the system named is Staphylococcus aureus. The series can be described thus: Bactericidal activity against vancomycin-resistant Staphylococcus aureus isolate 4 incubated for 20 hrs followed by replating on tryptic soy agar plates and further incubated for 18 hrs by broth microdilution assay. It is filed as functional.
Series [19] in a line: Intrinsic clearance in human liver microsomes in presence of NADPH by LC-MS/MS analysis. The note with it: read-out: CLH. The class given is ADME, microsome. The method, boiled down:
(§1)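 Human liver microsomal protein was incubated in duplicate at 37 °C in 100 mM potassium phosphate, 2 mM NADPH, 3 mM MgCl2, pH 7.4. Samples were taken at 0, 10, 20, 40 and 60 min and stopped with ice-cold methanol containing an internal standard. Half-life was derived from depletion. CLint = ln(2)/(T1/2 × microsomal protein concentration).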

Series [20] can be described thus: Half life in human liver microsomes in presence of NADPH by LC-MS/MS analysis. It is filed as ADME, microsome. The settings on record: liver microsomes. The method, boiled down:
as §1

Series [21] in a line: Half life in human liver microsomes in absence of NADPH by LC-MS/MS analysis. It is filed as ADME, microsome. The method, boiled down: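 Human liver microsomes were incubated in duplicate at 37 °C in 100 mM potassium phosphate with 3 mM MgCl2, pH 7.4, without NADPH to detect NADPH-free degradation. Aliquots were taken at 0, 10, 20, 40 and 60 min and quenched in ice-cold methanol containing an internal standard, then held at least 10 min at -20 °C before water was added. Half-life was taken from compound depletion.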
A general note: Microsomes from liver hold many membrane-bound enzymes, among them those of drug oxidation.

`CN[C@H](CC(C)C)C(=O)N[C@H]1C(=O)N[C@@H](CC(N)=O)C(=O)N[C@H]2C(=O)N[C@H]3C(=O)N[C@H](C(=O)N[C@H](C(=O)O)c4cc(O)cc(O)c4-c4cc3ccc4O)[C@H](O)c3ccc(c(Cl)c3)Oc3cc2cc(c3O[C@@H]2O[C@H](CO)[C@@H](O)[C@H](O)[C@H]2O[C@H]2C[C@](C)(N)[C@H](O)[C@H](C)O2)Oc2ccc(cc2Cl)[C@H]1O` [VANCOMYCIN]: the MIC with Staphylococcus aureus [1] is over 512 µg/mL; against Staphylococcus aureus [2], at least 512 µg/mL. The compound also showed an MBC in the series with Staphylococcus aureus [3] of over 512 µg/mL. For the same compound, the Time in the series on Staphylococcus aureus [4] came out at 24 h. The outcome in the series on Staphylococcus aureus [5] and in the series on Staphylococcus aureus [6] was inactive. Also, the inhibition entry with Staphylococcus aureus [7] is “Active”.

For the compound `Cc1nc(-c2ccc3ccccc3c2)sc1-c1cnc(NN)s1`, the MIC is 16 µg/mL (≈ 47.3 µM) against Staphylococcus aureus [8]; 8 µg/mL (≈ 23.6 µM) in the series with Staphylococcus aureus [9]; 8 µg/mL (≈ 23.6 µM) with Staphylococcus aureus [10]; 16 µg/mL (≈ 47.3 µM) in the series with Staphylococcus aureus [11]; 16 µg/mL (≈ 47.3 µM) in the series on Staphylococcus aureus [2]. In addition, the MBC in the series on Staphylococcus aureus [12] was over 64 µg/mL; against Staphylococcus aureus [13] it was over 64 µg/mL; with Staphylococcus aureus [14] it was over 64 µg/mL; in the series on Staphylococcus aureus [15], 64 µg/mL (≈ 189 µM); with Staphylococcus aureus [3] it was 16 µg/mL (≈ 47.3 µM).

Take `Cc1nc(-c2ccc(-c3ccccc3)cc2)sc1-c1cnc(NN)s1`: the MIC with Staphylococcus aureus [8] is 16 µg/mL (≈ 43.9 µM); in the series with Staphylococcus aureus [9] it was 8 µg/mL (≈ 21.9 µM); in the series on Staphylococcus aureus [10] it was 8 µg/mL (≈ 21.9 µM); in the series with Staphylococcus aureus [11], 16 µg/mL (≈ 43.9 µM); against Staphylococcus aureus [2] it was 16 µg/mL (≈ 43.9 µM). The MBC in the series with Staphylococcus aureus [12] is over 64 µg/mL; in the series with Staphylococcus aureus [13], over 64 µg/mL; in the series on Staphylococcus aureus [14], over 64 µg/mL; against Staphylococcus aureus [15], 64 µg/mL (≈ 176 µM); in the series with Staphylococcus aureus [3], 16 µg/mL (≈ 43.9 µM).

As to `Cc1nc(-c2ccc3ccccc3c2)sc1-c1cnc(-c2cccnc2)s1`, the MIC in the series with Staphylococcus aureus [8] was found to be 16 µg/mL (≈ 41.5 µM); against Staphylococcus aureus [9] it was 8 µg/mL (≈ 20.8 µM); in the series on Staphylococcus aureus [10], 8 µg/mL (≈ 20.8 µM); in the series with Staphylococcus aureus [11], 16 µg/mL (≈ 41.5 µM); in the series with Staphylococcus aureus [2], 16 µg/mL (≈ 41.5 µM). In addition, the MBC in the series on Staphylococcus aureus [12] was over 64 µg/mL; in the series on Staphylococcus aureus [13], over 64 µg/mL; against Staphylococcus aureus [14], over 64 µg/mL; in the series on Staphylococcus aureus [15], 64 µg/mL (≈ 166 µM); in the series on Staphylococcus aureus [3], 16 µg/mL (≈ 41.5 µM).

Regarding `CCCCc1ccc(-c2nc(C)c(-c3cnc(NC(=N)N)s3)s2)cc1`, the MIC with Staphylococcus aureus [16] was found to be 16 µg/mL (≈ 43.1 µM); against Staphylococcus aureus [8], 16 µg/mL (≈ 43.1 µM); in the series with Staphylococcus aureus [11], 16 µg/mL (≈ 43.1 µM); against Staphylococcus aureus [1], 8 µg/mL (≈ 21.5 µM); against Staphylococcus aureus [2], 8 µg/mL (≈ 21.5 µM). Further, the MBC came to 32 µg/mL (≈ 86.1 µM) in the series with Staphylococcus aureus [17]; 16 µg/mL (≈ 43.1 µM) in the series on Staphylococcus aureus [12]; 16 µg/mL (≈ 43.1 µM) against Staphylococcus aureus [15]; 8 µg/mL (≈ 21.5 µM) in the series with Staphylococcus aureus [18]; 8 µg/mL (≈ 21.5 µM) in the series on Staphylococcus aureus [3].

With `Cc1nc(-c2ccc3ccccc3c2)sc1-c1cnc(N)s1`, the MIC with Staphylococcus aureus [8], with Staphylococcus aureus [11] and against Staphylococcus aureus [2] was over 64 µg/mL throughout. The MBC against Staphylococcus aureus [12], in the series on Staphylococcus aureus [15] and against Staphylococcus aureus [3] was over 64 µg/mL each time.

As to `CCCCc1ccc(-c2nc(C)c(/C(C)=N/NC(=N)N)s2)cc1`, the microsomal CLint in [19] amounted to 80.3 µL/min/mg. For the same compound, the half-life in [20] was 28.8 min. This compound had a t1/2 in series [21] of over 240 min.

Take `Cc1nc(-c2ccc(-c3ccccc3)cc2)sc1-c1cnc(-c2cccnc2)s1`: the MIC against Staphylococcus aureus [8] stood at 16 µg/mL (≈ 38.9 µM); against Staphylococcus aureus [9], 8 µg/mL (≈ 19.4 µM); in the series on Staphylococcus aureus [10] it was 8 µg/mL (≈ 19.4 µM); against Staphylococcus aureus [11], 16 µg/mL (≈ 38.9 µM); in the series on Staphylococcus aureus [2] it was 16 µg/mL (≈ 38.9 µM). Besides, the MBC against Staphylococcus aureus [12] was over 64 µg/mL; in the series with Staphylococcus aureus [13], over 64 µg/mL; with Staphylococcus aureus [14], over 64 µg/mL; with Staphylococcus aureus [15] it was 64 µg/mL (≈ 156 µM); against Staphylococcus aureus [3], 16 µg/mL (≈ 38.9 µM).

The MIC is the lowest concentration found to suppress growth. Higher therefore signals a need for much substance. The MBC is the smallest concentration meeting the test's criterion for killing. Broadly, the half-life is the time in which the quantity being followed falls by half.

Source of the values: ChEMBL document CHEMBL4130411, “Arylthiazole antibiotics targeting intracellular methicillin-resistant Staphylococcus aureus (MRSA) that interfere with bacterial cell wall synthesis” (Eur J Med Chem, 2017).
